From ChEMBL document CHEMBL1142652, “5-(2-aminoethyl)dibenzo[c,h][1,6]naphthyridin-6-ones: variation of n-alkyl substituents modulates sensitivity to efflux transporters associated with multidrug resistance” (J Med Chem, 2005)

Assays:
[1] = test system: RPMI 8402; assay: Cytotoxicity against camptothecin-resistant RPMI 8402; assay type: functional, cell-based; settings: Homo sapiens
Summary of the method: (§1)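 MTT microtiter tetrazolium assay. Cells exposed continuously for 4 days to varying drug concentrations, MTT read at the end of day 4. An untreated control ran in each assay. IC50 taken; each assay done at least twice in six replicate wells. Sources: RPMI 8402 human lymphoblasts and CPT-resistant CPT-K5; P388 mouse leukemia and CPT-resistant TOP1-deficient P388/CPT45; KB3-1 with KBV-1 (MDR1) and KBH5.0 (BCRP, selected stepwise against Hoechst 33342).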

[2] = test system: P388; assay: Inhibitory concentration against P388 cell line in mouse leukemia was determine; assay type: functional, cell-based; summary of the method: as §1
[3] = Inhibitory concentration against camptothecin-resistant variant of P388 cell line was determined; assay type: functional, cell-based, Mus musculus; summary of the method: as §1
[4] = test system: KB 3-1; assay: Inhibitory concentration against KBH5.0 cells overexpress BCRP; assay type: functional, cell-based; settings: Homo sapiens, KBH5.0 cell; summary of the method: as §1
[5] = test system: RPMI 8402; assay: Inhibitory concentration against lymphoblast RPMI 8402 cell line was determined; assay type: functional, cell-based; settings: Homo sapiens; summary of the method: as §1
[6] = test system: KB 3-1; assay: Inhibitory concentration against KB3-1 cell line was determined; assay type: functional, cell-based; settings: Homo sapiens; summary of the method: as §1
[7] = target: T1, DNA topoisomerase 1 (Homo sapiens) (UniProt P11387); assay: Relative topoisomerase I-mediated plasmid DNA cleavage compared to topotecan; assay type: functional
T1 sequence (whole entry): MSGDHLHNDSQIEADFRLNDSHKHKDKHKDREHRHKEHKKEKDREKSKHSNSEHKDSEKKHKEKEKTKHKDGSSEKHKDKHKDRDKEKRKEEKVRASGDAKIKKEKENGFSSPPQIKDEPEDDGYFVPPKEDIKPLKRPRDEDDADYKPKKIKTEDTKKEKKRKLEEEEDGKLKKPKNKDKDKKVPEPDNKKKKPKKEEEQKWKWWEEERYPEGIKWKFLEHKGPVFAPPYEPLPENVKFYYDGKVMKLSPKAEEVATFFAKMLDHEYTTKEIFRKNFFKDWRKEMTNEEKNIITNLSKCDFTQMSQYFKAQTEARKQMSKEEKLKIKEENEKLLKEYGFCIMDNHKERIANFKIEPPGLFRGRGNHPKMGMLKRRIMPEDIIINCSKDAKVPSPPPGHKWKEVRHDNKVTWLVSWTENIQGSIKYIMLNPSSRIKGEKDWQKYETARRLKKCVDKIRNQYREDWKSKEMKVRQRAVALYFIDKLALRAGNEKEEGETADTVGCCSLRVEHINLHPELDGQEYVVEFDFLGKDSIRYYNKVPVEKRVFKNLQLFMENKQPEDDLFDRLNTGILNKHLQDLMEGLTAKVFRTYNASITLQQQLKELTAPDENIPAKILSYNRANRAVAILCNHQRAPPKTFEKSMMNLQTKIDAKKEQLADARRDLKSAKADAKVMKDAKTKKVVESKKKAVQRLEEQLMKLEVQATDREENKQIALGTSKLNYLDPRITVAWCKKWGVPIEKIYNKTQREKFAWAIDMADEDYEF
Summary of the method: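 Recombinant human topoisomerase I (T7-expressed in E. coli as a fusion protein). End-labeled plasmid YepG, CsCl-purified, incubated with drug and enzyme 30 min at 37 °C. Gel autoradiograms, typically 24 h exposure. Value is REC: concentration relative to topotecan (set at 1.0) that gives the same cleavage.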

[8] = Inhibitory concentration against KB/V-1 cells overexpress MDR1; assay type: functional, cell-based; settings: Homo sapiens; summary of the method: as §1

SMILES | IC50 [1] [nM] | IC50 [2] [nM] | IC50 [3] [nM] | IC50 [4] [nM] | IC50 [5] [nM] | IC50 [6] [nM] | Activity [7] | IC50 [8] [nM]
COc1cc2c(=O)n(CCNC(C)C)c3c4cc5c(cc4ncc3c2cc1OC)OCO5 | 180 | 1 | 30 | 6 | 3 | 5 | 0.3 | 5
COc1cc2c(=O)n(CCN(C)C)c3c4cc5c(cc4ncc3c2cc1OC)OCO5 |  |  | 230 | 6 |  |  | 0.3 | 
COc1cc2c(=O)n(CCN(Cc3ccccc3)Cc3ccccc3)c3c4cc5c(cc4ncc3c2cc1OC)OCO5 | 1950 | 250 | 500 | 300 | 380 | 300 | 15 | 360
CC[C@@]1(O)C(=O)OCc2c1cc1n(c2=O)Cc2cc3c(CN(C)C)c(O)ccc3nc2-1 [TOPOTECAN] | > 10000 |  | > 10000 | 440 | 21 |  |  | 
COc1cc2c(=O)n(CCN3CCNCC3)c3c4cc5c(cc4ncc3c2cc1OC)OCO5 | 2700 | 60 | 300 | 530 | 90 | 100 | 4.3 | 1900
COc1cc2c(=O)n(CCN3CCCCC3)c3c4cc5c(cc4ncc3c2cc1OC)OCO5 | 400 | 6 | 50 | 9 | 7 | 4 | 0.6 | 13
CNCCn1c(=O)c2cc(OC)c(OC)cc2c2cnc3cc4c(cc3c21)OCO4 [GENZ-644282] | 250 | 0.3 | 70 | 0.5 | 0.3 | 0.4 | 0.1 µM | 22
CCN(CCn1c(=O)c2cc(OC)c(OC)cc2c2cnc3cc4c(cc3c21)OCO4)C(C)C | 310 | 4 | 120 | 8 | 5 | 3 | 0.17 | 21
COc1cc2c(=O)n(CCN)c3c4cc5c(cc4ncc3c2cc1OC)OCO5 | 250 | 3 | 27 | 12 | 4 | 5 | 0.02 | 15
COc1cc2c(=O)n(CCN(C(C)C)C(C)C)c3c4cc5c(cc4ncc3c2cc1OC)OCO5 | 600 | 6 | 200 | 40 | 8 | 5 | 4.7 | 40
COc1cc2c(=O)n(CCN3CCN(C)CC3)c3c4cc5c(cc4ncc3c2cc1OC)OCO5 | 5900 | 230 | 650 | 400 | 300 | 500 | 1000 | 2500
COc1cc2c(=O)n(CCN3CCC(C)CC3)c3c4cc5c(cc4ncc3c2cc1OC)OCO5 | 450 | 14 | 190 | 40 | 30 | 30 | > 100 | 50
COc1cc2c(=O)n(CCNCc3ccccc3)c3c4cc5c(cc4ncc3c2cc1OC)OCO5 | 280 | 16 | 180 | 10 | 16 | 6 | 0.5 | 35
COc1cc2c(=O)n(CCN(Cc3ccccc3)C(C)(C)C)c3c4cc5c(cc4ncc3c2cc1OC)OCO5 | 5750 | 200 | 1850 | 500 | 850 | 190 | > 1000 | 2500
COc1cc2c(=O)n(CCN3CCN(Cc4ccccc4)CC3)c3c4cc5c(cc4ncc3c2cc1OC)OCO5 | 700 | 250 | 200 | 750 | 400 | 500 | 1000 | 700
COc1cc2c(=O)n(CCN3CCCC3)c3c4cc5c(cc4ncc3c2cc1OC)OCO5 | 390 | 6 | 60 | 4 | 3 | 3 | 0.3 | 8
CCN(CC)CCn1c(=O)c2cc(OC)c(OC)cc2c2cnc3cc4c(cc3c21)OCO4 | 850 | 4 | 150 | 5 | 6 | 4 | 1.4 | 15
CCN(CCn1c(=O)c2cc(OC)c(OC)cc2c2cnc3cc4c(cc3c21)OCO4)Cc1ccccc1 | 7500 | 50 | 360 | 330 | 77 | 180 | 12.3 | 400
COc1cc2c(=O)n(CCN(C)Cc3ccccc3)c3c4cc5c(cc4ncc3c2cc1OC)OCO5 | 2000 | 38 | 450 | 150 | 53 | 50 | 15.8 | 300
COc1cc2c(=O)n(CCNC(C)(C)C)c3c4cc5c(cc4ncc3c2cc1OC)OCO5 | 220 | 2 | 37 | 6 | 2 | 3 | 0.1 | 16
CCNCCn1c(=O)c2cc(OC)c(OC)cc2c2cnc3cc4c(cc3c21)OCO4 | 170 | 0.7 | 30 | 5 | 2 | 1 | 0.1 | 16
COc1cc2c(=O)n(CCN(Cc3ccccc3)C(C)C)c3c4cc5c(cc4ncc3c2cc1OC)OCO5 | 5900 | 230 | 650 | 500 | 300 | 800 | 7.4 | 4000
